For assay [1], the system named is Plasmodium falciparum. As to the kind of experiment: Antimalarial activity against chloroquine-sensitive Plasmodium falciparum 3D7 infected in erythrocytes after 72 hrs by syber green 1 assay. The conditions noted are these: 3D7, 72 h.
Assay [2] relates to Plasmodium falciparum 3D7. As to the kind of experiment: Selectivity index, IC50 for african green monkey Vero cells to IC50 for Plasmodium falciparum 3D7.
Assay [3] deals with Plasmodium yoelii. As to the kind of experiment: Antimalarial activity against chloroquine-resistant Plasmodium yoelii N-67 infected in Swiss mouse assessed as suppression of parasitaemia level at 50 mg/kg, ip qd for 4 days. It counts as functional. The conditions noted are these: route intraperitoneal. The gist of the method: (§1)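 Swiss mice (22±2 g), groups of five, inoculated with 1×10^6 P. yoelii N-67 parasitized RBC on day 0; compounds as aqueous suspension with a few drops Tween 80, given intraperitoneally in 0.2 mL once daily days 0–3. Parasitemia from thin blood smears days 4–6, group mean % suppression vs untreated controls; survivors counted on day 28.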

Assay [4] concerns Plasmodium yoelii. Description: Antimalarial activity against chloroquine-resistant Plasmodium yoelii N-67 infected in Swiss mouse assessed as mouse survival at 50 mg/kg, ip qd for 4 days. It counts as functional, organism-based. The arrangement: dose 50 mg/kg. The gist of the method:
as §1

Assay [5] is described as follows: Inhibition of beta-hematin formation after 16 hrs. It counts as functional. The gist of the method:
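Plasma came from male Swiss mice (15–20 g) infected with 1 × 10⁵ infected RBCs. Blood was drawn at 50% parasitemia by cardiac puncture into 2.0% citrate and spun at 4 °C. Hemin substrate ([…]) and compound were incubated in 100 mM acetate buffer, pH 5.1, at 37 °C for 16 h with shaking. The pellet was washed in SDS buffers. IC50 was the mean of three experiments in triplicate.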

The values below come from ChEMBL document CHEMBL1667763, “4-anilinoquinoline triazines: a novel class of hybrid antimalarial agents” (Eur J Med Chem, 2011).

Values after ≈ are worked out from the molar mass of the structure shown. Active and inactive are the calls of the source. No cut-off for these calls is given here.

A word on the IC50: it is the concentration that gives 50% inhibition. `Cc1ccccc1Nc1nc(Nc2ccc(Nc3ccnc4cc(Cl)ccc34)cc2)nc(N2CCN(C)CC2)n1` gave an IC50 in assay [1] of 18.9 nM. Further, the “Selectivity Index” value in assay [2] is given as 16.33.
For the compound `Cc1ccc(Nc2nc(NCCCN3CCOCC3)nc(Nc3ccc(Nc4ccnc5cc(Cl)ccc45)cc3)n2)cc1`, the Activity in assay [3] came to 100%. In addition, the result in assay [4] was inactive. Besides, the IC50 came to 2.85 µg/mL (≈ 4.78 µM) in assay [5] and 7.03 nM in assay [1]. The “Selectivity Index” value in assay [2] was determined as 610.98.
Compound `Cc1ccc(Nc2nc(NCc3ccccc3)nc(Nc3ccc(Nc4ccnc5cc(Cl)ccc45)cc3)n2)cc1` showed an IC50 in assay [1] of 63.5 nM. Further, the “Selectivity Index” value in assay [2] is recorded as 79.44.
The corresponding values for `CCCCNc1nc(Nc2ccc(C)cc2)nc(Nc2ccc(Nc3ccnc4cc(Cl)ccc34)cc2)n1` are 44.5 nM and 101.03.
The corresponding values for `Cc1ccc(Nc2nc(N)nc(Nc3ccc(Nc4ccnc5cc(Cl)ccc45)cc3)n2)cc1` are 11.9 nM and 134.89.
The corresponding values for `CNc1nc(Nc2ccccc2)nc(Nc2ccc(Nc3ccnc4cc(Cl)ccc34)cc2)n1` are 19 nM and 290.68.
Consider `Clc1ccc2c(Nc3ccc(Nc4nc(Nc5ccccc5)nc(NC5CCCCC5)n4)cc3)ccnc2c1`, for which the IC50 in assay [1] amounted to 64.8 nM. The “Selectivity Index” value in assay [2] is 76.97.
Turning to `CNc1nc(Nc2ccc(C)cc2)nc(Nc2ccc(Nc3ccnc4cc(Cl)ccc34)cc2)n1`, the Activity in assay [3] was 100%. Moreover, the result in assay [4] was inactive. The IC50 in assay [5] turned out to be 3.16 µg/mL (≈ 6.54 µM); in assay [1], 6.41 nM. In addition, the “Selectivity Index” value in assay [2] was determined as 491.91.
`Clc1ccc2c(Nc3cccc(Nc4nc(NCCCN5CCOCC5)nc(Nc5ccccc5)n4)c3)ccnc2c1` registered an IC50 in assay [1] of 111 nM. In addition, in assay [2], the “Selectivity Index” value worked out at 90.51.
As for `CNc1nc(Nc2ccc(Nc3ccnc4cc(Cl)ccc34)cc2)nc(Nc2ccccc2C)n1`, in assay [1], half-maximal inhibition (IC50) required 37.6 nM. Moreover, in assay [2], the “Selectivity Index” value is 240.35.
The corresponding values for `CCN(CC)CCNc1nc(Nc2ccc(Nc3ccnc4cc(Cl)ccc34)cc2)nc(N2CCCCC2)n1` are 38.8 nM and 59.71.
The corresponding values for `Cc1ccccc1Nc1nc(Nc2ccc(Nc3ccnc4cc(Cl)ccc34)cc2)nc(NC2CCCCC2)n1` are 163 nM and 449.8.
As to `Cc1ccc(Nc2nc(NCCCN3CCOCC3)nc(Nc3cccc(Nc4ccnc5cc(Cl)ccc45)c3)n2)cc1`, the Activity in assay [3] came out at 100%. Further, the outcome in assay [4] was inactive. The results for the half-inhibitory concentration (IC50) in assay [5] and in assay [1] were 2.7 µg/mL (≈ 4.53 µM) and 34.6 nM, respectively. Moreover, the “Selectivity Index” value in assay [2] was found to be 321.48.
Turning to `CCCCNc1nc(Nc2ccccc2)nc(Nc2ccc(Nc3ccnc4cc(Cl)ccc34)cc2)n1`, the Activity in assay [3] is on record as 100%. In assay [4], the result was inactive. Moreover, the IC50 is 3.08 µg/mL (≈ 6.03 µM) in assay [5] and 18.5 nM in assay [1]. For the same compound, the “Selectivity Index” value in assay [2] was 287.22.
Compound `CN1CCN(c2nc(Nc3ccccc3)nc(Nc3ccc(Nc4ccnc5cc(Cl)ccc45)cc3)n2)CC1` registered an IC50 in assay [1] of 5.85 nM. Besides, in assay [2], the “Selectivity Index” value is 92.06.
The corresponding values for `CCN1CCN(c2nc(Nc3ccccc3)nc(Nc3cccc(Nc4ccnc5cc(Cl)ccc45)c3)n2)CC1` are 60.1 nM and 90.51.
The matching figures for `CCN1CCN(c2nc(Nc3ccc(C)cc3)nc(Nc3ccc(Nc4ccnc5cc(Cl)ccc45)cc3)n2)CC1`: 11.9 nM and 35.61.
The matching figures for `CCN(CC)CCNc1nc(Nc2ccccc2)nc(Nc2ccc(Nc3ccnc4cc(Cl)ccc34)cc2)n1`: 60.4 nM and 79.47.
With `Cc1ccc(Nc2nc(Nc3cccc(Nc4ccnc5cc(Cl)ccc45)c3)nc(N3CCN(C)CC3)n2)cc1`, 43.2 nM corresponded to half-maximal inhibition in assay [1] (IC50). The “Selectivity Index” value in assay [2] is given as 226.18.
In assay [1], `CCN(CC)CCNc1nc(Nc2ccc(Nc3ccnc4cc(Cl)ccc34)cc2)nc(Nc2ccccc2C)n1` displayed an IC50 of 26.1 nM. For the same compound, in assay [2], the “Selectivity Index” value came to 136.49.
The corresponding values for `CCN1CCN(c2nc(Nc3ccc(Nc4ccnc5cc(Cl)ccc45)cc3)nc(Nc3ccccc3C)n2)CC1` are 102 nM and 2.58.
On to `CCN(CC)CCNc1nc(Nc2ccc(C)cc2)nc(Nc2ccc(Nc3ccnc4cc(Cl)ccc34)cc2)n1`, for which, in assay [1], half-maximal inhibition (IC50) was put at 82.8 nM. In assay [2], the “Selectivity Index” value came to 64.38.
The corresponding values for `Cc1ccccc1Nc1nc(N)nc(Nc2ccc(Nc3ccnc4cc(Cl)ccc34)cc2)n1` are 29.6 nM and 163.54.
As for `CCCCNc1nc(Nc2ccc(Nc3ccnc4cc(Cl)ccc34)cc2)nc(Nc2ccccc2C)n1`, the Activity in assay [3] turned out to be 100%. Further, in assay [4], the outcome was inactive. Moreover, the IC50 came out at 2.96 µg/mL (≈ 5.64 µM) in assay [5] and 31.5 nM in assay [1]. In assay [2], the “Selectivity Index” value was 821.15.
`Cc1ccc(Nc2nc(Nc3ccc(Nc4ccnc5cc(Cl)ccc45)cc3)nc(NC3CCCCC3)n2)cc1`: the IC50 in assay [1] worked out at 74 nM. Also, the “Selectivity Index” value in assay [2] was 137.42.
`CCN(CC)CCCC(C)Nc1ccnc2cc(Cl)ccc12` (stereo not drawn) [CHLOROQUINE] yielded an IC50 in assay [5] of 3.65 µg/mL (≈ 11.4 µM).
In assay [1], `Cc1ccccc1Nc1nc(NCc2ccccc2)nc(Nc2ccc(Nc3ccnc4cc(Cl)ccc34)cc2)n1` registered an IC50 of 27.8 nM. The “Selectivity Index” value in assay [2] is 2129.68.
The matching figures for `CN1CCN(c2nc(Nc3ccc(Nc4ccnc5cc(Cl)ccc45)cc3)nc(N3CCCCC3)n2)CC1`: 34.8 nM and 106.35.
The matching figures for `Cc1ccccc1Nc1nc(NCCCN2CCOCC2)nc(Nc2ccc(Nc3ccnc4cc(Cl)ccc34)cc2)n1`: 13.4 nM and 418.75.
The corresponding values for `Cc1ccc(Nc2nc(Nc3ccc(Nc4ccnc5cc(Cl)ccc45)cc3)nc(N3CCN(C)CC3)n2)cc1` are 12.4 nM and 36.39.
Consider `Clc1ccc2c(Nc3ccc(Nc4nc(NCc5ccccc5)nc(N5CCCCC5)n4)cc3)ccnc2c1`, for which the concentration for half-maximal inhibition (IC50) in assay [1] came to 235 nM. Besides, the “Selectivity Index” value in assay [2] is recorded as 98.42.
The corresponding values for `CN1CCN(c2nc(Nc3ccccc3)nc(Nc3cccc(Nc4ccnc5cc(Cl)ccc45)c3)n2)CC1` are 47.2 nM and 223.4.
Regarding `Clc1ccc2c(Nc3ccc(Nc4nc(NC5CCCCC5)nc(N5CCCCC5)n4)cc3)ccnc2c1`, in assay [1], it took 313 nM to reach half-maximal inhibition (IC50). The “Selectivity Index” value in assay [2] was determined as 189.52.
The corresponding values for `CCN(CC)CCNc1nc(Nc2ccccc2)nc(Nc2cccc(Nc3ccnc4cc(Cl)ccc34)c2)n1` are 292 nM and 135.37.
The matching figures for `Clc1ccc2c(Nc3ccc(Nc4nc(NCc5ccccc5)nc(Nc5ccccc5)n4)cc3)ccnc2c1`: 33.6 nM and 151.04.
The matching figures for `Nc1nc(Nc2ccccc2)nc(Nc2ccc(Nc3ccnc4cc(Cl)ccc34)cc2)n1`: 41.5 nM and 132.63.
Take `CCN1CCN(c2nc(Nc3ccc(C)cc3)nc(Nc3cccc(Nc4ccnc5cc(Cl)ccc45)c3)n2)CC1`: in assay [1], the IC50 was 41 nM. In addition, the “Selectivity Index” value in assay [2] was determined as 229.5.
